Measured values reported in article PMC4474499 (Science Advances, 2015).
Entries after “also recorded” stand apart in the source; their conditions may differ. Non-standard residues stand in square brackets, D forms with d. No end group written: not given here. Pam3Cys = Cys carrying the Pam3 acyl chains of Pam3CSK4

B1: rhodamine-labeled Pam3CSK4 (peptide)
peptide: [Pam3Cys]SKKKK
modifications: also: rhodamine label, site not given here
B2: human TLR1 protein, purified extracellular domain (receptor, UniProt Q15399 25-580, looked up)
chain: SEFLVDRSKNGLIHVPKDLSQKTTILNISQNYISELWTSDILSLSKLRILIISHNRIQYLDISVFKFNQELEYLDLSHNKLVKISCHPTVNLKHLDLSFNAFDALPICKEFGNMSQLKFLGLSTTHLEKSSVLPIAHLNISKVLLVLGETYGEKEDPEGLQDFNTESLHIVFPTNKEFHFILDVSVKTVANLELSNIKCVLEDNKCSYFLSILAKLQTNPKLSNLTLNNIETTWNSFIRILQLVWHTTVWYFSISNVKLQGQLDFRDFDYSGTSLKALSIHQVVSDVFGFPQSYIYEIFSNMNIKNFTVSGTRMVHMLCPSKISPFLHLDFSNNLLTDTVFENCGHLTELETLILQMNQLKELSKIAEMTTQMKSLQQLDISQNSVSYDEKKGDCSWTKSLLSLNMSSNILTDTIFRCLPPRIKVLDLHSNKIKSIPKQVVKLEALQELNVAFNSLTDLPGCGSFSSLSVLIIDHNSVSHPSADFFQSCQKMRSIKAGDNPFQCTCELGEFVKNIDQVSSEVLEGWPDSYKCDYPESYRGTLLKDFHMSELSCNIT

Legend:
human TLR2 = human TLR2 (Homo sapiens, UniProt O60603+Q15399); assay: SEAP reporter gene detection assay in HEK-Blue hTLR2 cells; type: cell-based
human TLR2, sequence (O60603 21-784): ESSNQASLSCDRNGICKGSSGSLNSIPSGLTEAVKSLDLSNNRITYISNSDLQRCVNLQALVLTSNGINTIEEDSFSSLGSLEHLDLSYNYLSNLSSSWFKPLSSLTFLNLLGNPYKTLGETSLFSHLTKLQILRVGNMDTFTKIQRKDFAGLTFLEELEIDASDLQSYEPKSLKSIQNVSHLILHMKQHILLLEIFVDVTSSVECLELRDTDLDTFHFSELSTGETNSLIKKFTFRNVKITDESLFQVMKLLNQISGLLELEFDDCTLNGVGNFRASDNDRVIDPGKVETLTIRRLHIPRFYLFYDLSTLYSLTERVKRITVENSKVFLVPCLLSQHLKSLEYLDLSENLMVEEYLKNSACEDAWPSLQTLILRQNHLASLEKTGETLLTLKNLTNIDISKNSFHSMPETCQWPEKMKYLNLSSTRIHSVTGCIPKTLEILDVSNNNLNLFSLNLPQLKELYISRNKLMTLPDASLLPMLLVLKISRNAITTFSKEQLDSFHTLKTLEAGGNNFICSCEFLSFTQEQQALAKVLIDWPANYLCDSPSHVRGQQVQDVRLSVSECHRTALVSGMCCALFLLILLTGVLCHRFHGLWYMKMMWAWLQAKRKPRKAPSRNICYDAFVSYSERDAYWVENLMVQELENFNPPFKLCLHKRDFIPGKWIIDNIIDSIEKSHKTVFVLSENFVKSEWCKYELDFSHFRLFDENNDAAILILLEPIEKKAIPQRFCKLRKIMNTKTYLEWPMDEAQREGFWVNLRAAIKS
human TLR2, sequence (Q15399 25-786): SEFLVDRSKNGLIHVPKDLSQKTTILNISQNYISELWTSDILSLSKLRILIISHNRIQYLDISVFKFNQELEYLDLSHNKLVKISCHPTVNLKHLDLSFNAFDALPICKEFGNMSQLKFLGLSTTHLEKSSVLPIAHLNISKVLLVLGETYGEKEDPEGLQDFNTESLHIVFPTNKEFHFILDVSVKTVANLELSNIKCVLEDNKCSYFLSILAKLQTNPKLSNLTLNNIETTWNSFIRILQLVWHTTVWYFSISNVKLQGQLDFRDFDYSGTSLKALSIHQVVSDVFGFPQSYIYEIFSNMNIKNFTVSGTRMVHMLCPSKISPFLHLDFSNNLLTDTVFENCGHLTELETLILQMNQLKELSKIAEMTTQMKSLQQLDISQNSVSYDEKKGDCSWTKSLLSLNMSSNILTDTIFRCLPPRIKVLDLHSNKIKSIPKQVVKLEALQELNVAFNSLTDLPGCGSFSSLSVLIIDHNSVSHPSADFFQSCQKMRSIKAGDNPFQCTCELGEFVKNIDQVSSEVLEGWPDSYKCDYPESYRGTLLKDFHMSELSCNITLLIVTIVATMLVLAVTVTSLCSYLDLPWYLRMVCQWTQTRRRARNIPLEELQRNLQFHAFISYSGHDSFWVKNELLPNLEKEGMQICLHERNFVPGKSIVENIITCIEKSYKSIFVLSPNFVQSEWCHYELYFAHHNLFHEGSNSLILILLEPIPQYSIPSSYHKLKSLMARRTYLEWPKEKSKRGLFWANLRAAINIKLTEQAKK
How it was run: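 HEK-Blue hTLR2 cells (SEAP reporter), 4 × 10^4/well, grown 24 h. Then 24 h in Opti-MEM/0.5% FBS with compounds at 0–50 μM or 0–100 μM. Pam3CSK4 (0–66 nM) used as reference agonist. Supernatant heat-treated 30 min at 65°C, cooled, mixed with SEAP buffer and CSPD substrate; luminescence read after 20 min.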

TLR1/2 complex = TLR1/2 complex (Homo sapiens, UniProt O60603+Q15399); assay: Fluorescence anisotropy competition with Rho-Pam3; type: binding; settings: up to 10 μM
TLR1/2 complex, sequence (O60603 21-588 limits assumed, one chain of several): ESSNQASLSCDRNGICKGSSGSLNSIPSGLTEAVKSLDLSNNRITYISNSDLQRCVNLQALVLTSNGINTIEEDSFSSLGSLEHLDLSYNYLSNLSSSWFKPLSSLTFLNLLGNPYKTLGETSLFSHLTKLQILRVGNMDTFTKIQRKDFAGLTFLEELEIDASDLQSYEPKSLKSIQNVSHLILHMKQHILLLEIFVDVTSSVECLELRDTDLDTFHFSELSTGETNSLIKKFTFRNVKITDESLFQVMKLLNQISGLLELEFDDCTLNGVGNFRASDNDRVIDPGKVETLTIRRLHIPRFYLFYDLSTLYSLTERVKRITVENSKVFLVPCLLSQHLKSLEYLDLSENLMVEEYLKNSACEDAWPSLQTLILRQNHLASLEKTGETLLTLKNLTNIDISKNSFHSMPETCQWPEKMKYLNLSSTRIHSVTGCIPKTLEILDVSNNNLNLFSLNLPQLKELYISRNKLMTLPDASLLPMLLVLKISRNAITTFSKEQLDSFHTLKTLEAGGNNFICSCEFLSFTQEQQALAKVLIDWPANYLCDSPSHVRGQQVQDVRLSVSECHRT
How it was run: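 Equal amounts of TLR1 and TLR2 (4 μl each of 10 μM stocks) added to Rho-Pam3CSK4 in PBS pH 7.4 and held 30 min. Serial test-compound concentrations then incubated with the complex 30 min at RT. Fluorescence anisotropy read at 25°C (ex 549/em 566 nm). An analog served as negative control; IC50 derived from the titration.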

NF-κB [1] = assay: U937 NF-κB–GFP reporter assay; type: cell-based, human; settings: 20 μM (GA even up to 100 μM), U937 cells
Raw 264.7 cells [2] = assay: In vitro NO activation assay for Raw 264.7 cells; type: cell-based, mouse; settings: Raw 264.7 macrophage cells, 1 µM CU-T12-9
How it was run: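 RAW 264.7 cells, 80,000/well, grown 24 h. Non-adherent cells removed; medium changed to unsupplemented RPMI 1640. Treated 24 h with test compound, or 66 nM (100 ng/ml) Pam3CSK4 as control. Supernatant reacted 15 min in the dark with 2,3-diaminonaphthalene in HCl, quenched with NaOH. Fluorescence read at ex 365/em 450 nm; nitrite calculated from a standard curve.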

NF-κB [3] = assay: Triptolide inhibition of CU-T12-9–induced SEAP signaling in HEK-Blue hTLR2 cells; type: cell-based, human
hTLR1 and hTLR2 = hTLR1 and hTLR2 (Homo sapiens, UniProt O60603+Q15399); assay: SEC-LS assay of TLR1/2 heterodimer formation; type: biochemical; settings: CU-T12-9 0 to 40 μM or Pam3CSK4 260 nM (400 ng/ml)
hTLR1 and hTLR2, sequence (O60603 21-588 limits assumed, one chain of several): as above
How it was run: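 Human TLR2 in PBS pH 7.4 preincubated 2 h at RT with test compound or Pam3CSK4. Equimolar hTLR1 then added (final about 10 μM each) for 2 h at 37°C. Both proteins were baculovirus/insect-cell products. Samples filtered (0.1 μm) and run on size-exclusion column in PBS at 1 ml/min. Detection by in-line multi-angle light scattering, refractive index and UV.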

Raw 264.7 cells [4] = assay: Quantitative RT-PCR of mRNA levels in Raw 264.7 macrophage cells; type: cell-based, mouse
How it was run: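 RAW 264.7 cells, 1 × 10^6/well, grown 24 h, then given fresh RPMI 1640. Exposed to test compound, or 33 nM (50 ng/ml) Pam3CSK4, for 0, 2, 8 or 24 h. Cells washed in cold PBS and frozen. Total RNA extracted (RNeasy) for qRT-PCR. Fold change calculated by ΔΔCt versus DMSO-treated cells, means ± SD.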

[5] = target: human TLR2 protein, purified extracellular domain (human, UniProt O60603 21-588); assay: fluorescence polarisation
human TLR2 protein, purified extracellular domain, sequence (O60603 21-588): as the sequence (O60603 21-588 limits assumed, one chain of several) above

[6] = target: B2; assay: fluorescence polarisation
[7] = target: TLR1/TLR2 complex (equimolar mixture of purified hTLR1 and hTLR2) (human, UniProt Q15399 25-580; O60603 21-588); assay: fluorescence polarisation
TLR1/TLR2 complex (equimolar mixture of purified hTLR1 and hTLR2), sequence (O60603 21-588, chain 2 of 2, one chain of several): as the sequence (O60603 21-588 limits assumed, one chain of several) above

SEC-MALS = target: the molecule itself; assay: SEC-MALS

`CNc1ccc([N+](=O)[O-])cc1-n1cnc(-c2cccc([N+](=O)[O-])c2)c1` [Compound 10] was tested, and the “SEAP agonist activity (in words)” value (human TLR2; HEK-Blue hTLR2 cells, nitro group switched from R3 to R4) was “completely abolished activity”.

With `CNc1ccc([N+](=O)[O-])cc1-n1cnc(-c2ccc(C#N)cc2)c1` [Compound 11] the “increase in potency relative to GA (factor)” value (human TLR2; replacement of –NO2 at R3) was 10.

`CNc1ccc([N+](=O)[O-])cc1-n1cnc(-c2ccc(C(=O)O)cc2)c1` [Compound 19] was tested, and the “SEAP activity at 100 μM” value (human TLR2; 100 μM, HEK-Blue hTLR2 cells) was “inactive”.

`CNc1ccc(C(F)(F)F)cc1-n1cnc(-c2ccc(C(F)(F)F)cc2)c1` [Compound 20] was tested, and the “decrease in potency compared with CU-T12-9” value (human TLR2; –CF3 at R1) was “four times”.

`CNc1ccc(C(=O)O)cc1-n1cnc(-c2ccc(C(F)(F)F)cc2)c1` [Compound T12-29] was tested, and the “inhibition of Rho-Pam3 binding to TLR1/TLR2” value (TLR1/2 complex) was “no competitive binding; also recorded: negligible inhibition”.

In the case of `CNc1ccc([N+](=O)[O-])cc1-n1cnc(-c2ccc([N+](=O)[O-])cc2)c1` [GA, N-methyl-4-nitro-2-(4-(4-nitrophenyl)-1H-imidazol-1-yl)aniline, reference compound], the NF-κB activation (NF-κB [1]) is reported as “much lower NF-κB activation”.

In the case of `CCOC(=O)C1=CCCC[C@H]1S(=O)(=O)Nc1ccc(F)cc1Cl` [TAK-242, reference compound], the “inhibition of CU-T12-9 induced NO activation” value (Raw 264.7 cells [2]) is reported as “could not be influenced”.

`CC(C)[C@]12O[C@H]1[C@@H]1O[C@]13[C@]1(O[C@H]1C[C@H]1C4=C(CC[C@@]13C)C(=O)OC4)[C@@H]2O` [Triptolide] was tested, and the “inhibition of CU-T12-9–induced SEAP signaling” value (NF-κB [3]) was “efficiently inhibit”.

In the case of Pam3CSK4 [reference compound], the TLR1/2 heterodimer formation (hTLR1 and hTLR2) is reported as “promoted TLR1/2 heterodimerization”, the “time of highest TLR2 mRNA expression” value (Raw 264.7 cells [4]; 1 μM CU-T12-9 or 33 nM (50 ng/ml) Pam3CSK4, measured at 2, 8, 24 hours) is reported as 2 h and the “TNF mRNA expression” value (Raw 264.7 cells [4]; over time, maximal expression after 8 hours) is reported as “increased”. For the same molecule, the “iNOS mRNA expression” value (Raw 264.7 cells [4]; over time, peaked at 24 hours) was “increased”.

With B1 the Kd [5] was 0.125 ± 0.00343 µM, the Kd [6] was 0.0416 ± 0.00236 µM and the Kd [7] was 0.035 ± 0.00198 µM.

For B2, the “stoichiometry N” value (SEC-MALS) was 2.
